Assay outcomes from PubChem BioAssay.
Platelet DG rel = inhibitors of platelet dense granule secretion, primary screen, cell-based, MLPCN, human platelets. AID 1663, 2009. human platelet-rich plasma, SFLLRN dense granule ATP release, luminescence. inhibition, %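 (compounds screened at 7.5 µM in platelet-rich plasma)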. 300,000 tested, 0.22% active;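 active means mean replicate score, as percent of positive control, at or above 50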
TRPC6 activator = mouse TRPC6 channel activators, primary screen, cell-based, HEK293, membrane potential dye. Short transient receptor potential channel 6 (Mus musculus), Q61143. HEK293-TRPC6 membrane potential dye fluorescence; hits give high values. B-score at 10 µM. 310,000 tested, 0.13% active;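 active means B-score of the integrated fluorescence ratio above library mean plus 3 SD, and starting fluorescence ratio within library mean plus 5 SD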;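 further: higher score means more depolarization so channel activation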
Target sequence (Q61143 whole entry, looked up): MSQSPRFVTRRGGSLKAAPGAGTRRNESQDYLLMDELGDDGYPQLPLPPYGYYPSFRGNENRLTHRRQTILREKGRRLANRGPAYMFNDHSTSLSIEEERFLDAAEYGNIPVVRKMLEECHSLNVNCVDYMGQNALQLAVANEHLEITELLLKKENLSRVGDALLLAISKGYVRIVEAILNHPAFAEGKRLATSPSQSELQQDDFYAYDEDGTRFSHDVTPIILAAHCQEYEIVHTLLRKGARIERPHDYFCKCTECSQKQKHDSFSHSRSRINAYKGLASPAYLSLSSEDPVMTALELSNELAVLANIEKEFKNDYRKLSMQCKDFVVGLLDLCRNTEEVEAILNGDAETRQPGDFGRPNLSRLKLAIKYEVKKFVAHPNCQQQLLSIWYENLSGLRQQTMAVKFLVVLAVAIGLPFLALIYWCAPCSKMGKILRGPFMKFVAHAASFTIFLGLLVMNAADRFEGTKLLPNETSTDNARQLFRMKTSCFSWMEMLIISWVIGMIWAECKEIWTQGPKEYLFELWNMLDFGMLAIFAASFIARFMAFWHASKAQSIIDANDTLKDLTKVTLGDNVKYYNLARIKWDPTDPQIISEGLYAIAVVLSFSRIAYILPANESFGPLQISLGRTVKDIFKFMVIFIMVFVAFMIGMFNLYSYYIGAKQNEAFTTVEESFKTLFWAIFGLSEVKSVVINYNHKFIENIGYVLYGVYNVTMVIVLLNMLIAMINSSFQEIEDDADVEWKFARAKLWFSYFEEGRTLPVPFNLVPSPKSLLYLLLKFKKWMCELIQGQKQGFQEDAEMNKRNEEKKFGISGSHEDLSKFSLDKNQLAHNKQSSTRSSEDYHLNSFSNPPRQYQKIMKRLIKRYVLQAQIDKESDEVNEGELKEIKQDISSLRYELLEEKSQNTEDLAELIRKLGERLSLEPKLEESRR
TRPC4 inh = inhibitors of mouse TRPC4 channel, primary screen, Fluo4 calcium, HEK293 TRPC4beta/mu-opioid cells; B-score at 10 µM; DAMGO-evoked Fluo4 calcium flux; hits give low values; AID 2247, 2010; Short transient receptor potential channel 4 (Mus musculus), Q9QUQ5; 300,000 tested, 0.39% active;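 active means B-score over 3 SD under the library average, no early fluorescence shift, positive overall ratio signal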
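test system = HEK293 cells with stable TRPC4beta plus mu-opioid receptor expression | detection = Fluo4 Ca2+ flux fluorescence | read-out = integrated fluorescence ratio relative to baseline, converted to per-well B score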
TRPC6 inhibitor = mouse TRPC6 channel inhibitors, primary screen, cell-based, HEK293, membrane potential dye | Short transient receptor potential channel 6 (Mus musculus), Q61143 | ACh-evoked depolarization; hits give low values | B-score at 10 µM | 310,000 tested, 1.1% active;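 active means B-score under library mean minus 3 SD, initial fluorescence not abnormally high, positive integrated signal ratio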;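 further: B-score derived from integrated fluorescence ratio over the kinetic read; more negative B-score means stronger inhibition of depolarization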
TRPC4 PAM = positive allosteric modulators of TRPC4, primary screen, cell-based, mouse TRPC4beta, HEK293 mu-opioid, Fluo-4 calcium | Short transient receptor potential channel 4 (Mus musculus), Q9QUQ5 | 310,000 tested, 0.42% active | B-score at 10 µM | DAMGO EC20, Fluo-4 Ca2+ flux; hits give high values;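 active means B-score of calcium response area above 5 SD of library B-scores, with initial fluorescence ratio within 5 SD of library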
TRPC4 act = activators of mouse TRPC4 channel, primary screen, Fluo4 calcium, HEK293 TRPC4beta/mu-opioid cells | Fluo4 calcium fluorescence; hits give high values | 310,000 tested, 0.49% active | B-score at 10 µM | Short transient receptor potential channel 4 (Mus musculus), Q9QUQ5;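 active means B-score above 5 SD of library B-scores, and initial fluorescence ratio not above library mean plus 5 SD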;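 further: positive B-score marks a calcium rise read as TRPC4 activation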
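System – HEK293 cells stably co-expressing mouse TRPC4beta and mu-opioid receptor · Signal – Fluo4 calcium-sensitive dye fluorescence, kinetic, 1 Hz baseline · Benchmarks – buffer (low) and maximal DAMGO (high) · Read-out – B score of integrated fluorescence ratio per well · Incubation – dye loading 45 min room temperature, 110 s kinetic read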
A number is an active result; i = inactive; nt = not tested or not shown. Hits are enriched below; roughly 2.5% of the tested compounds scored in any of these assays.

SMILES | Platelet DG rel | TRPC6 activator | TRPC4 inh | TRPC6 inhibitor | TRPC4 PAM | TRPC4 act
CC(=O)c1c(C)[nH]c(C(=O)CN2C(=O)NC(C)(c3ccc(C)cc3)C2=O)c1C (configuration not stated) | i | i | i | i | i | 44
CCOC(=O)c1c(-c2ccc(C)cc2)csc1NC(=O)CCSc1nnc2ccccn12 | i | i | i | i | i | i
CCCc1cc(C(=O)N2CCCC(N3CCN(c4ccccc4F)CC3)C2)n(C)n1 (configuration not stated) | 53.0 | i | i | i | i | i
NNC(=O)C1COc2cc3ccccc3cc2O1 (configuration not stated) | i | i | i | i | i | i
Cc1ccc(-c2cc(-c3ccccc3)nc(NN)n2)cc1 | i | i | i | i | 12 | i
Cc1c(C(=O)OCC(C)(C)CN(C)C)oc2ccccc12 | i | i | i | i | i | i
COc1ccccc1CNc1ncc(-c2ccc(F)cc2)n1C | i | i | i | i | i | i
CN(C)CCCN(C(=O)c1ccco1)c1nc2cc3c(cc2s1)OCO3 | i | i | i | -7.8 | i | i
COc1ccc(Cl)cc1NC(=S)N1CCCC1 | i | i | i | i | i | i
O=C(CCSc1ccccc1)NC(=O)COC(=O)c1ccc(OC(F)F)cc1 | i | i | i | i | i | i
O=C(CSc1ccc(-c2ccc(F)cc2)nn1)NC1CCCCC1 | i | i | i | i | i | i
CCOC(=O)Cn1nc(C)c(NC(=O)c2ccc([N+](=O)[O-])c(C)c2)c1C | i | i | i | i | i | i
Cc1cc(SCC(=O)NCCC2=CCCCC2)nc2ccccc12 | i | i | i | i | i | i
Nc1nc(SCC(=O)Nc2ccc(OCc3ccccc3)cc2)n[nH]1 | i | i | i | i | i | i
COc1ccc(NC(=O)c2cc([N+](=O)[O-])ccc2O)cc1 | 72 | i | i | i | i | i
CCCCn1c(NCCO)nc2ccccc21 | i | i | -6 | i | i | i
N#Cc1sc(=O)[nH]c1Cl | i | i | i | i | i | i
Cc1ccc(-n2c(SCC(=O)NC3CCS(=O)(=O)C3)nc3ccccc3c2=O)cc1C (configuration not stated) | i | i | i | i | i | i
OC(CN1CCN(c2ccccc2Cl)CC1)c1ccccc1 (configuration not stated) | i | i | i | i | i | i
O=C(CN1CCC(NC(=O)C2CC2)CC1)Nc1cccc(F)c1 | i | i | i | i | i | i
Cc1csc2c(N3CCN(C(=O)Nc4ccc(Cl)c(Cl)c4)CC3)ncnc12 | i | i | i | i | i | 91
Cc1nn(-c2ccccc2)c(Cl)c1/C=N/NC(=O)c1[nH]ncc1Br | 60 | i | i | i | i | i
Cc1nc(N2CCN(c3ccccn3)CC2)c2c(C)c(C(=O)N3CCN(c4ccc(F)cc4)CC3)sc2n1 | i | i | -10 | i | i | i
COc1cc(/C=C2\SC(=O)N(c3ccccc3Cl)C2=O)cc([N+](=O)[O-])c1O | i | i | -9 | i | i | i
COc1ccc(C2CC2/C(=N/O)c2ccccn2)cc1 (configuration not stated) | i | i | i | i | i | i
SMILES | Platelet DG rel | TRPC6 activator | TRPC4 inh | TRPC6 inhibitor | TRPC4 PAM | TRPC4 act
CN1C(=O)CSC1=Nc1ccc(Br)cc1 | i | i | i | i | i | i
CCOC(=O)c1ccc(NC(=O)CCc2ccc(C)o2)cc1 | 62.3 | i | i | i | i | i
Nc1cnn(Cc2ccccc2F)c1 | i | i | i | i | i | i
CCOc1cc(CNCCCN2CCOCC2)cc(Br)c1OCC(=O)Nc1cccc(C(F)(F)F)c1 | i | i | -6 | i | i | i
COc1cc(C2NCCc3c2[nH]c2ccccc32)ccc1OC(C)C (configuration not stated) | i | i | i | -6.09 | i | i
COC(=O)C1=C(C)N(Cc2ccccc2)C(=O)N[C@H]1c1cccc(C(F)(F)F)c1 | i | i | i | i | 10 | i
CC1(c2ccc(Cl)cc2)NC(=O)N(CC(=O)N2CCCC2)C1=O (configuration not stated) | i | i | i | i | i | i
COc1ccc(C(CCN2CCCC(C)C2)c2c(OC)cc(OC)c3c(-c4ccccc4)cc(=O)oc23)cc1 (configuration not stated) | i | i | i | i | i | i
O=C(C(Cl)Cl)N1c2ccccc2OCC1c1ccccc1 (configuration not stated) | i | i | i | i | i | i
Cc1nnsc1C(=O)N/N=C/c1ccccc1 | i | i | i | i | i | i
COc1cc(-c2noc(C)c2-c2ccc(N(C)C)nc2)cc(OC)c1OC | i | i | i | i | i | 66
CN=C1NN=C(c2cc(C)n(-c3ccc(Cl)cc3)c2C)CS1 | i | i | i | i | i | i
CN1C(=O)CSC1=NC12CC3CC(CC(C3)C1)C2 | i | i | -6 | i | i | i
NC(N)=NC(N)=Nc1cccc2ccccc12 | i | i | i | i | i | i
CCn1c(=O)cc(OCC(=O)N2CCN(c3cccc(C(F)(F)F)c3)CC2)c2ccccc21 | i | i | i | i | 11 | i
CCN(CC)C(=O)C1CCCN(Cc2cccc(Oc3ccccc3)c2)C1 (configuration not stated) | i | i | -7 | i | i | i
CCN(CC)S(=O)(=O)c1ccc(C)c(NC(=S)N2CCN(Cc3ccc4c(c3)OCO4)CC2)c1 | i | i | i | i | i | i
CCN(CC)CCOC(=O)C1(c2ccccc2)CCOCC1 | i | i | i | i | i | 60
Cc1[nH]c2ccccc2c1N=Nc1ccccc1F | i | i | -6 | i | i | i
C=CCN1CCN(C(c2cccc(OC)c2OC)c2nnnn2CCC(C)C)CC1 (configuration not stated) | i | i | -7 | i | i | i
COC(=O)c1cc(S(=O)(=O)NCC2CCN(Cc3cc(C)ccc3C)CC2)c[nH]1 | i | i | i | i | i | i
Cc1ccc(C)c(-n2cc(CNC(C)Cn3cncn3)c(-c3ccccc3)n2)c1 (configuration not stated) | i | i | i | i | i | 66
O=C(N/N=C\c1ccc[nH]1)C1COc2ccccc2O1 (configuration not stated) | i | i | i | i | i | 51
CC(C)(C)c1ccc(C(=O)N2CCN(C(=O)c3ccco3)CC2)cc1 | i | i | i | i | i | i
CN(C)CCCN(C(=O)CCc1ccccc1)c1nc2c(F)cccc2s1 | i | i | i | i | i | i
CCN1CCN(C2=NC(=O)/C(=C/c3ccc(C)o3)S2)CC1 | i | i | i | i | 14 | i
